Results collected from several papers.
Compare with care: the assays were run in different laboratories. Converted amounts (≈) assume the structure as drawn.

| SMILES | organism | test | test system | conditions | quantity | value |
| --- | --- | --- | --- | --- | --- | --- |
| Cc1c(NC(=O)CC2=NC(=O)CS2)c(=O)n(-c2ccccc2)n1C | Bacillus subtilis | microbial killing, broth dilution |  |  | MBC | 2 µg/mL (≈ 5.81 µM) |
| C[C@@H]1[C@H](O)[C@@H](C)/C=C/C=C/C=C/C=C/C=C/C=C/C=C/[C@H](O[C@@H]2O[C@H](C)[C@@H](O)[C@H](N)[C@@H]2O)C[C@@H]2O[C@](O)(C[C@@H](O)C[C@@H](O)[C@H](O)CC[C@@H](O)C[C@@H](O)CC(=O)O[C@H]1C)C[C@H](O)[C@H]2C(=O)O | Cryptococcus neoformans | microbial growth | ATCC90113 |  | IC50 | 0.26 µM |
| O=C1NC(=S)N/C1=C\c1ccc(-c2ccc(N(c3ccccc3)c3ccccc3)cc2)c2ccccc12 | Bacillus subtilis | microbial killing, broth dilution | ATCC6633 |  | MBC | > 1000 µg/mL |
| O=C(O)c1nc2ccccc2c(=O)n1Cc1cn(-c2ccc([N+](=O)[O-])cc2)nn1 | Nakaseomyces glabratus | microbial growth, broth dilution | ATCC90030 | 24 h | IC50 | 432 µg/mL |
| Cc1ccc(-c2nn(-c3ccccc3)cc2C=c2sc(=CC#N)[nH]c2=O)cc1 | Bacillus subtilis | microbial growth, well diffusion |  | 100000 µg/mL | inhibition zone | 12 mm |
| CC1(C)S[C@@H]2[C@H](NC(=O)[C@H](N)c3ccccc3)C(=O)N2[C@H]1C(=O)O | Listeria monocytogenes | microbial growth, agar dilution |  | 26.93 µM | inhibition | 100% |
| N#CC(=Cc1ccccc1O)C1=NC(=O)C(=Cc2cn(-c3ccccc3)nc2-c2ccccc2)S1 | Bacillus subtilis | microbial growth, well diffusion |  | 100000 µg/mL | inhibition zone | 25 mm |
| CCOC(=O)c1nc2ccccc2c(=O)n1Cc1cn(-c2ccccc2OC)nn1 | Nakaseomyces glabratus | microbial growth, broth dilution | ATCC90030 | 24 h | IC50 | 81.8 µg/mL |
| Cc1c(NN=C2SC(C(C#N)=Cc3ccccc3)=NC2=O)c(=O)n(-c2ccccc2)n1C | Bacillus subtilis | microbial growth, well diffusion |  | 100000 µg/mL | inhibition zone | 17 mm |
| C[C@@H](c1ncncc1F)[C@](O)(Cn1cncn1)c1ccc(F)cc1F | Acanthamoeba polyphaga | parasite growth, resazurin |  | 96 h | IC50 | 28.9 µM |
| O=C1NC(=S)S/C1=C\c1c2ccccc2c(-c2ccc(N(c3ccccc3)c3ccccc3)cc2)c2ccccc12 | Bacillus subtilis | microbial killing, broth dilution | ATCC6633 |  | MBC | > 1000 µg/mL |
| C/C(O)=C1\C(=O)C(CC(C)C)N(C(=O)C=Cc2ccccc2)C1=O (stereo not drawn) | Proteus vulgaris | microbial growth | ATCC33420 |  | MIC | > 200 µg/mL |
| COc1ccc(-n2cc(Cn3c(C(=O)O)nc4ccccc4c3=O)nn2)cc1 | Nakaseomyces glabratus | microbial growth, broth dilution | ATCC90030 | 24 h | IC50 | 718 µg/mL |
| C[C@@H]1[C@H](O)[C@@H](C)/C=C/C=C/C=C/C=C/C=C/C=C/C=C/[C@H](O[C@@H]2O[C@H](C)[C@@H](O)[C@H](N)[C@@H]2O)C[C@@H]2O[C@](O)(C[C@@H](O)C[C@@H](O)[C@H](O)CC[C@@H](O)C[C@@H](O)CC(=O)O[C@H]1C)C[C@H](O)[C@H]2C(=O)O | Cryptococcus neoformans | microbial killing | ATCC90113 |  | MFC | 2.5 µg/mL (≈ 2.71 µM) |
| O=C(O)c1nc2ccccc2c(=O)n1Cc1cn(-c2ccccc2F)nn1 | Nakaseomyces glabratus | microbial growth, broth dilution | ATCC90030 | 24 h | IC50 | 174 µg/mL |
| CCOC(=O)c1c(N)csc1-c1cn(-c2ccccc2)nc1-c1ccc(C)cc1 | Bacillus subtilis | microbial killing, broth dilution |  |  | MBC | 0.25 µg/mL (≈ 0.62 µM) |
| O=C(O)c1nc2ccccc2c(=O)n1Cc1cn(-c2ccccc2[N+](=O)[O-])nn1 | Nakaseomyces glabratus | microbial growth, broth dilution | ATCC90030 | 24 h | IC50 | 487 µg/mL |
| C[C@@H]1[C@H](O)[C@@H](C)/C=C/C=C/C=C/C=C/C=C/C=C/C=C/[C@H](O[C@@H]2O[C@H](C)[C@@H](O)[C@H](N)[C@@H]2O)C[C@@H]2O[C@](O)(C[C@@H](O)C[C@@H](O)[C@H](O)CC[C@@H](O)C[C@@H](O)CC(=O)O[C@H]1C)C[C@H](O)[C@H]2C(=O)O | Cryptococcus neoformans | microbial growth, broth dilution | ATCC90113 |  | IC50 | 0.24 µg/mL |
| CCCCCCC/C=C/C(=O)N1C(=O)/C(=C(\O)c2ccncc2)C(=O)C1CC(C)C (stereo not drawn) | Proteus vulgaris | microbial growth | ATCC33420 |  | MIC | > 200 µg/mL |
| CCOC(=O)c1nc2ccccc2c(=O)n1Cc1cn(-c2ccccc2Cl)nn1 | Nakaseomyces glabratus | microbial growth, broth dilution | ATCC90030 | 24 h | IC50 | 183 µg/mL |
| CCOC(=O)C=c1[nH]c(=O)c(=Cc2cn(-c3ccccc3)nc2-c2ccc(C)cc2)s1 | Bacillus subtilis | microbial growth, well diffusion |  | 100000 µg/mL | inhibition zone | 13 mm |
